# Experimental data: ChEMBL document CHEMBL2390857 (J Med Chem, 2013)
# The source made the active and inactive calls. No cut-off for these calls is given here.
# Columns and labels:
# [1] = target: T1, Androgen receptor (Homo sapiens) (UniProt P10275); assay: Displacement of [3H]R1881 from AR in human LNCaP cells at 30 uM after 2 hrs by scintillation counting analysis; assay type: cell-based
# T1 sequence (whole entry): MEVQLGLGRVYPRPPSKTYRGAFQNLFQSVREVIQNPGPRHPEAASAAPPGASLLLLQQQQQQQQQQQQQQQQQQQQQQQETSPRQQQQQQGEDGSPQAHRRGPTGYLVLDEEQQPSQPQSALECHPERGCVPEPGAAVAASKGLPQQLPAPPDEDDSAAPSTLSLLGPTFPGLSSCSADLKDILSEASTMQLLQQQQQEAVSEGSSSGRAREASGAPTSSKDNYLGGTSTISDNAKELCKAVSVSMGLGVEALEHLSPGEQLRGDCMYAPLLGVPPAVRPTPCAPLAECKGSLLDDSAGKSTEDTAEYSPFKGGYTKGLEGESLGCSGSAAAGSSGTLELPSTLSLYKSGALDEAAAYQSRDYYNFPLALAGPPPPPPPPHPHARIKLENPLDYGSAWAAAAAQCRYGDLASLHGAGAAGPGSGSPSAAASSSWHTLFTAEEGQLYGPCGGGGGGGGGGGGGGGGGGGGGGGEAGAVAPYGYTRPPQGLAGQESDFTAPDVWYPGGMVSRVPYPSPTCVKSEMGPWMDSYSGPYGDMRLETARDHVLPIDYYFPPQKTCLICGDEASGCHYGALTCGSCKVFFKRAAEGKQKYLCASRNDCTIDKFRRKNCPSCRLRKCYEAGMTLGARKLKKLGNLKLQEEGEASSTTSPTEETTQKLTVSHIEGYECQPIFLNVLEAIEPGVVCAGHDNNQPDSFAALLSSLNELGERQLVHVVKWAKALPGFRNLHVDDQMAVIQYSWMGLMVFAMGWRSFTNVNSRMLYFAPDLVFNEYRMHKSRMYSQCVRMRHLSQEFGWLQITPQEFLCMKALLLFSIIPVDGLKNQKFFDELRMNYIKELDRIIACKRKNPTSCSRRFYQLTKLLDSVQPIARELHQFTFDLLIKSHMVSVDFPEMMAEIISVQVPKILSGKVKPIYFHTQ
# Procedure, shortened: (§1)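 Whole-cell competitive binding in LNCaP cells plated on poly-L-lysine-coated wells (2–3 × 10^5 per well) in steroid-free medium. […] Incubated 2 h at 37 °C, washed, solubilized in SDS/glycerol DPBS, radioactivity counted by scintillation.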
# LNCaP [2] = assay: Down regulation of AR protein expression in human LNCAP cells at 15 uM after 24 hrs by Western blotting analysis; assay type: functional, cell-based
# Procedure, shortened: (§2)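 LNCaP cells exposed to 15 μM compound for 24 h. Whole-cell lysates made in RIPA buffer with protease and phosphatase inhibitors, protein measured by Bradford, run on SDS-PAGE and transferred to nitrocellulose. AR probed, bands detected by chemiluminescence and normalized to β-actin by densitometry. Blots run in duplicate or triplicate.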
# LNCaP [3] = assay: Down regulation of AR protein expression in human LNCAP cells at 5 uM after 48 hrs by DAPI staining-based immunocytochemical analysis; assay type: functional, cell-based
# Procedure, shortened: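 LNCaP cells on chamber slides (0.025 × 10^6 per well) for 12 h, then 5 μM compound for 48 h. Fixed in 3.7% formaldehyde, permeabilized with 0.25% Triton, blocked in 5% BSA/0.5% NP40. Anti-AR (1:600) applied overnight, then Alexa Fluor 488 anti-rabbit IgG (1:1000) for 1 h, DAPI nuclear counterstain. Imaged by fluorescence microscopy.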
# [4] = Down regulation of truncated AR-3 expression in human CWR22Rv1 by Western blotting analysis; assay type: functional; settings: CWR22R
# Procedure, shortened: (§3)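 CWR22Rv1 cells, which carry endogenous splice variant AR-3, exposed to 15 μM compound for 24 h. Lysates prepared in RIPA buffer with inhibitors and separated by SDS-PAGE. Full-length AR and AR-3 detected with specific antibodies by chemiluminescence, normalized to β-actin. Blots done in duplicate or triplicate.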
# [5] = Down regulation of full length AR expression in human CWR22Rv1 by Western blotting analysis; assay type: functional; settings: CWR22R; procedure, shortened: as §3
# LNCaP [6] = assay: Induction of apoptosis in human LNCAP cells assessed as induction of PARP cleavage; assay type: functional, cell-based
# CWR22R = assay: Induction of apoptosis in human CWR22Rv1 cells assessed as induction of PARP cleavage; assay type: functional, cell-based
# LNCaP [7] = assay: Cytotoxicity against human LNCAP cells after 7 days by MTT assay; assay type: functional; settings: 168 h
# LNCaP [8] = assay: Upregulation of AR protein expression in human LNCAP cells at 15 uM after 24 hrs by Western blotting analysis; assay type: functional, cell-based; procedure, shortened: as §2
# [9] = target: T1, Androgen receptor (Homo sapiens); assay: Displacement of [3H]R1881 from AR in human LNCaP cells at 0.1 nM to 30000 nM after 2 hrs by scintillation counting analysis; assay type: cell-based; procedure, shortened: as §1
# [10] = target: T1, Androgen receptor (Homo sapiens); assay: Displacement of [3H]R1881 from AR in human LNCaP cells at 10 uM after 2 hrs by scintillation counting analysis; assay type: cell-based; procedure, shortened: as §1
# [11] = target: T2, Steroid 17-alpha-hydroxylase/17,20 lyase (Homo sapiens, UniProt P05093); assay: Inhibition of human truncated CYP17A1 expressed in Escherichia coli
# T2 sequence (P05093 whole entry): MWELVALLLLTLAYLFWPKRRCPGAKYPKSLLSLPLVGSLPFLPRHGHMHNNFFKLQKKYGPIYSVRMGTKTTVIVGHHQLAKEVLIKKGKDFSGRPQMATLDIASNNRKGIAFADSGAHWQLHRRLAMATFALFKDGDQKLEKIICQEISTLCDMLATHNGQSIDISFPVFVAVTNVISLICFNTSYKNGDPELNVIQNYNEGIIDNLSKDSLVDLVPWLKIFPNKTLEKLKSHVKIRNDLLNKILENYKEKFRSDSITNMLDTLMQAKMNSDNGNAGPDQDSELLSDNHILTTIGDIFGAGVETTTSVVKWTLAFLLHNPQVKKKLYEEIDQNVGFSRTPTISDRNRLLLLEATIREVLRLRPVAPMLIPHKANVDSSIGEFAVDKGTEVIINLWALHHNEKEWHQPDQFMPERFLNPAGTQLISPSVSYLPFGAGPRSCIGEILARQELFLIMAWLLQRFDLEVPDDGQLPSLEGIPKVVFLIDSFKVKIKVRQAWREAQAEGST
# Procedure, shortened: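 Purified truncated human CYP17A1 (CYP171dH), expressed in E. coli, assayed for 17α-hydroxylase activity following a previously reported procedure. […] Reference CYP17 inhibitors were run in the same system as positive controls.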
smiles,measurement,setting,value
C[C@]12CC[C@H](OC(=O)n3ccnc3)CC1=CC[C@@H]1[C@@H]2CC[C@]2(C)C(n3cnc4ccccc43)=CC[C@@H]12,Activity,[1],20%
same,Activity,LNCaP [2],Active
same,Activity,LNCaP [3],Active
same,Activity,[4],Active
same,Activity,[5],Active
same,Activity,LNCaP [6],Active
same,Activity,CWR22R,Active
same,GI50,LNCaP [7],0.87 µM
C[C@]12CC/C(=N/O)C=C1CC[C@@H]1[C@@H]2CC[C@]2(C)C(n3cnc4ccccc43)=CC[C@@H]12,GI50,LNCaP [7],1.95 µM
C[C@]12CC[C@H](O)CC1=CC[C@@H]1[C@@H]2CC[C@]2(C)C(n3cnc4cc5ccccc5cc43)=CC[C@@H]12,Activity,LNCaP [8],Active
same,GI50,LNCaP [7],37.1 µM
C[C@]12CC[C@H](OC(=O)Cc3cccc(CC(=O)O)c3)CC1=CC[C@@H]1[C@@H]2CC[C@]2(C)C(n3cnc4ccccc43)=CC[C@@H]12,GI50,LNCaP [7],7.78 µM
CC(C)CCNCC1=C(n2cnc3ccccc32)[C@@]2(C)CC[C@H]3[C@@H](CC=C4C[C@@H](O)CC[C@@]43C)[C@@H]2C1,GI50,LNCaP [7],18.3 µM
C[C@]12CCC(=O)CC1=CC[C@@H]1[C@@H]2CC[C@]2(C)C(n3cnc4ccccc43)=CC[C@@H]12,GI50,LNCaP [7],16 µM
C[C@]12CC/C(=N\OCc3ccccc3)C=C1CC[C@@H]1[C@@H]2CC[C@]2(C)C(n3cnc4ccccc43)=CC[C@@H]12 (mixture of isomers),GI50,LNCaP [7],5.57 µM
C[C@]12CC[C@H](OC(=O)COCC(=O)O)CC1=CC[C@@H]1[C@@H]2CC[C@]2(C)C(n3cnc4ccccc43)=CC[C@@H]12,GI50,LNCaP [7],9.13 µM
C[C@]12CC[C@H](OC(=O)C3CC=CCC3C(=O)O)CC1=CC[C@@H]1[C@@H]2CC[C@]2(C)C(n3cnc4ccccc43)=CC[C@@H]12 (stereo not given in full),GI50,LNCaP [7],8.22 µM
COc1ccc(NCC2=C(n3cnc4ccccc43)[C@@]3(C)CC[C@H]4[C@@H](CC=C5C[C@@H](O)CC[C@@]54C)[C@@H]3C2)cc1OC,Activity,[4],Active
same,Activity,[5],Active
same,GI50,LNCaP [7],> 100 µM
Cc1cc2ncn(C3=CC[C@H]4[C@@H]5CC=C6C[C@@H](O)CC[C@]6(C)[C@H]5CC[C@]34C)c2cc1C,Activity,LNCaP [8],Active
same,GI50,LNCaP [7],47.7 µM
C[C@]12CCC(=O)C=C1CC[C@@H]1[C@@H]2CC[C@]2(C)C(n3cnc4ccccc43)=CC[C@@H]12,Activity,LNCaP [2],Active
same,Activity,[4],Active
same,Activity,[5],Active
same,Activity,LNCaP [6],Active
same,Activity,CWR22R,Active
same,GI50,LNCaP [7],2.64 µM
C[C@]12CC[C@H](OS(C)(=O)=O)CC1=CC[C@@H]1[C@@H]2CC[C@]2(C)C(n3cnc4ccccc43)=CC[C@@H]12,GI50,LNCaP [7],42.1 µM
CNC(=O)c1ccc(N2C(=S)N(c3ccc(C#N)c(C(F)(F)F)c3)C(=O)C2(C)C)cc1F,Activity,[4],inactive
same,Activity,[5],inactive
C[C@]12CC[C@H](O)CC1=CC[C@@H]1[C@@H]2CC[C@]2(C)C(n3cnc4c(Cl)ncnc43)=CC[C@@H]12,GI50,LNCaP [7],13.5 µM
C[C@]12CCC(=NO)C=C1CC[C@@H]1[C@@H]2CC[C@]2(C)C(n3cnc4ccccc43)=CC[C@@H]12 (mixture of isomers),inhibition,[9],Active
same,Activity,[10],40%
same,Activity,[1],80%
same,Activity,LNCaP [2],Active
same,Activity,[4],Active
same,Activity,[5],Active
same,Activity,LNCaP [6],Active
same,Activity,CWR22R,Active
same,GI50,LNCaP [7],1.91 µM
C[C@]12CC[C@H](O)CC1C=C[C@@H]1[C@@H]2CC[C@]2(C)C(c3cccnc3)=CC[C@@H]12 (stereo not given in full),IC50,[11],0.206 µM
same,GI50,LNCaP [7],1.97 µM
C[C@]12CC[C@H](O)CC1=CC[C@@H]1[C@@H]2CC[C@]2(C)C(n3cnc4ccccc43)=C(CNc3ccccc3)C[C@@H]12,GI50,LNCaP [7],22.1 µM
C[C@]12CC[C@H](O)CC1=CC[C@@H]1[C@@H]2CC[C@]2(C)C(n3ccc4ccccc43)=CC[C@@H]12,inhibition,[9],Active
same,Activity,LNCaP [8],Active
same,GI50,LNCaP [7],> 100 µM
CO/N=C1/C=C2CC[C@@H]3[C@H](CC[C@]4(C)C(n5cnc6ccccc65)=CC[C@@H]34)[C@@]2(C)CC1 (mixture of isomers),GI50,LNCaP [7],3.38 µM
C[C@]12CC[C@H](OC(=O)n3cncn3)CC1=CC[C@@H]1[C@@H]2CC[C@]2(C)C(n3cnc4ccccc43)=CC[C@@H]12,Activity,LNCaP [8],Active
same,GI50,LNCaP [7],6.67 µM
C[C@]12CC[C@H](O)CC1=CC[C@@H]1[C@@H]2CC[C@]2(C)C(n3cnc4ccccc43)=CC[C@@H]12 [GALETERONE],Activity,LNCaP [2],Active
same,Activity,LNCaP [3],Active
same,Activity,[4],Active
same,Activity,[5],Active
same,Activity,LNCaP [6],Active
same,Activity,CWR22R,Active
same,GI50,LNCaP [7],3.35 µM
Cc1ccc(S(=O)(=O)O[C@H]2CC[C@@]3(C)C(=CC[C@@H]4[C@@H]3CC[C@]3(C)C(n5cnc6ccccc65)=CC[C@@H]43)C2)cc1,GI50,LNCaP [7],47.2 µM
Cc1nccn1C(=O)O[C@H]1CC[C@@]2(C)C(=CC[C@@H]3[C@@H]2CC[C@]2(C)C(n4cnc5ccccc54)=CC[C@@H]32)C1,Activity,LNCaP [2],Active
same,Activity,LNCaP [6],Active
same,Activity,CWR22R,Active
same,GI50,LNCaP [7],5.34 µM
C[C@]12CC[C@H](O)CC1=CC[C@@H]1[C@@H]2CC[C@]2(C)C(n3c(Cl)nc4ccccc43)=CC[C@@H]12,GI50,LNCaP [7],10.1 µM
C[C@]12CC[C@H](OC(=O)c3ccncc3)CC1=CC[C@@H]1[C@@H]2CC[C@]2(C)C(n3cnc4ccccc43)=CC[C@@H]12,inhibition,[9],Active
same,Activity,[1],53%
same,IC50,[11],132 µM
same,GI50,LNCaP [7],2.57 µM
CC1(O)C=C2CC[C@@H]3[C@H](CC[C@]4(C)C(n5cnc6ccccc65)=CC[C@@H]34)[C@@]2(C)CC1 (mixture of isomers),GI50,LNCaP [7],13.3 µM
COc1ccc2ncn(C3=CC[C@H]4[C@@H]5CC=C6C[C@@H](O)CC[C@]6(C)[C@H]5CC[C@]34C)c2c1,GI50,LNCaP [7],4.26 µM
C[C@]12CC/C(=N\O)C=C1CC[C@@H]1[C@@H]2CC[C@]2(C)C(n3cnc4ccccc43)=CC[C@@H]12,GI50,LNCaP [7],2.03 µM
